According to ChEMBL document CHEMBL4680153, “New Spisulosine Derivative promotes robust autophagic response to cancer cells” (Eur J Med Chem, 2020):
Active and inactive are the calls of the source. No cut-off for these calls is given here.

What was measured:
[1] = tested on: MCF7; assay: Antiproliferative activity against human MCF7 cells assessed as reduction in cell growth at 10 uM incubated for 48 hrs by SRB assay relative to control; format: functional
How it was run: (§1)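 Early-passage cells plated at 40% confluency and left overnight, then exposed to 10 μM compound for 48 h. Growth was measured by sulforhodamine B staining, with absorbance at 510 nm. Percent growth inhibition was calculated against untreated cells.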

[2] = tested on: HT-29; assay: Antiproliferative activity against human HT-29 cells assessed as reduction in cell growth at 10 uM incubated for 48 hrs by SRB assay relative to control; format: functional; how it was run: as §1
[3] = tested on: A549; assay: Antiproliferative activity against human A549 cells assessed as reduction in cell growth at 10 uM incubated for 48 hrs by SRB assay relative to control; format: functional; how it was run: as §1
[4] = tested on: DLD-1; assay: Antiproliferative activity against human DLD-1 cells assessed as reduction in cell growth at 10 uM incubated for 48 hrs by SRB assay relative to control; format: functional; how it was run: as §1
[5] = tested on: MDA-MB-231; assay: Antiproliferative activity against human MDA-MB-231 cells assessed as reduction in cell growth at 10 uM incubated for 48 hrs by SRB assay relative to control; format: functional; how it was run: as §1
[6] = tested on: NCI-H358; assay: Antiproliferative activity against human NCI-H358 cells assessed as reduction in cell growth at 10 uM incubated for 48 hrs by SRB assay relative to control; format: functional; how it was run: as §1
[7] = tested on: DLD-1; assay: Induction of apoptosis in human DLD-1 cells assessed as necrotic cells at 7.5 uM incubated for 18 hrs by Annexin V-FITC and propidium iodide staining based flow cytometry analysis (reference value: 4.1 %); format: functional
[8] = tested on: DLD-1; assay: Induction of apoptosis in human DLD-1 cells assessed as early apoptotic cells at 7.5 uM incubated for 18 hrs by Annexin V-FITC and propidium iodide staining based flow cytometry analysis (reference value: 4.95 %); format: functional
[9] = tested on: LNCaP; assay: Cytotoxicity against human LNCaP cells assessed as reduction in cell viability incubated for 48 hrs by MTT assay; format: functional, cell-based
[10] = tested on: KB; assay: Cytotoxicity against human KB cell; format: functional, cell-based
[11] = tested on: HL-60; assay: Cytotoxicity against human HL-60 cell; format: functional, cell-based
[12] = tested on: DLD-1; assay: Induction of apoptosis in human DLD-1 cells assessed as viable cells at 7.5 uM incubated for 18 hrs by Annexin V-FITC and propidium iodide staining based flow cytometry analysis (reference value: 85.2 %); format: functional; settings: read-out: Activity
[13] = tested on: DLD-1; assay: Induction of autophagy in human DLD-1 cells assessed as reduction in cell viability at 7.5 uM incubated for 24 hrs in presence of Bafilomycin-A1 by crystal violet staining based phase contrast microscopic analysis; format: functional
[14] = tested on: PC-3; assay: Cytotoxicity against human PC-3 cells assessed as reduction in cell viability incubated for 48 hrs by MTT assay; format: functional, cell-based; settings: PC-3, 48 h
[15] = tested on: HCT-116; assay: Cytotoxicity against human HCT-116 cell; format: functional, cell-based
[16] = tested on: DLD-1; assay: Induction of apoptosis in human DLD-1 cells assessed as increase in PARP cleavage at 5 to 7.5 uM by Western blot analysis; format: functional, cell-based; settings: dose 5-7.5 µM
How it was run: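 DLD-1 cells were treated at 7.5 μM for 18 h and lysed in NP-40 buffer containing protease and phosphatase inhibitors. Protein was quantified by BCA, and equal amounts were run on 15% SDS-PAGE and transferred to PVDF. Cleaved PARP was probed and detected by enhanced chemiluminescence.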

[17] = tested on: DLD-1; assay: Induction of apoptosis in human DLD-1 cells assessed as late apoptotic cells at 7.5 uM incubated for 18 hrs by Annexin V-FITC and propidium iodide staining based flow cytometry analysis (reference value: 5.7 %); format: functional

Compound	inhibition at 10 µM [1]	inhibition at 10 µM [2]	inhibition at 10 µM [3]	inhibition at 10 µM [4]	inhibition at 10 µM [5]	inhibition at 10 µM [6]	Activity [7]	Activity [8]	IC50 [9]	IC50 [10]	IC50 [11]	viability at 7.5 µM [12]	Activity [13]	IC50 [14]	IC50 [15]	Activity [16]	Activity [17]
CCCCCCCCCCCCCC[C@H](OCOC)[C@H](CN(CC)CC)NC(=O)OC(C)(C)C	25.2%	-3.21%	27.5%	46.2%	0.84%	14.9%											
CCCCCCCCCCCCCCC[C@@H](O)[C@H](C)N							4.2%	14.2%	1000 nM	100 nM	100 nM	78%	Active	1000 nM	100 nM	Active	3.4%
CCCCCCCCCCCCCC[C@H](O)[C@H](CO[Si](c1ccccc1)(c1ccccc1)C(C)(C)C)NC(=O)OC(C)(C)C	2.79%	-14.4%	14.6%	10.4%	-37.5%	3.11%											
CCCCCCCCCCCCCC[C@H](O)[C@H](CN(CC)CC)NC(=O)OC(C)(C)C	18.7%		18.5%	14.7%	-1.45%	8.37%											
CCCCCCCCCCCCCC[C@H](OCOC)[C@H](CO)NC(=O)OC(C)(C)C	10.2%	22%	25.9%	54.8%	-5.67%	18.4%											
CCCCCCCCCCCCCC[C@H](O)[C@H](CN(CCCC)CCCC)NC(=O)OC(C)(C)C	21.5%	9.83%	30%	23.4%	-9.61%	9.4%											
CCCCCCCCCCCCCC[C@H](OCOC)[C@H](CN(CCCC)CCCC)NC(=O)OC(C)(C)C	27.1%	15%	42.2%	56%	22.3%	25.1%											
COc1cccc2c1C(=O)c1c(O)c3c(c(O)c1C2=O)C[C@@](O)(C(=O)CO)C[C@@H]3O[C@H]1C[C@H](N)[C@H](O)[C@H](C)O1 [DOXORUBICIN]	88.5%	78.4%	80.2%	76.7%	80.2%	77.5%											
CC(C)(C)OC(=O)N[C@H](CO)CO[Si](c1ccccc1)(c1ccccc1)C(C)(C)C	28.3%	46.2%	25.4%	73.5%	32.3%	53.4%											
CCCCCCCCCCCCCC[C@H](OCOC)[C@H](CN1CCCCC1)NC(=O)OC(C)(C)C	27.3%	14.2%	19%	43.7%	9.84%	15.2%											
CCCCCCCCCCCCCC[C@H](OCOC)[C@H](CO[Si](c1ccccc1)(c1ccccc1)C(C)(C)C)NC(=O)OC(C)(C)C	-7.95%	-18.8%	15.1%	-14.6%	-28%	-2.89%											
CCCCCCCCCCCCCC[C@H](OCOC)[C@H](CN1CCSCC1)NC(=O)OC(C)(C)C	24%	8.57%	29.9%	58.5%	4.73%	22.7%											
CCCCCCCCCCCCCC[C@H](OCOC)[C@H](CN1CCN(C)CC1)NC(=O)OC(C)(C)C	28%		18.2%	31.9%	24%	18.9%											
CCCCCCCCCCCCCC[C@H](OCOC)[C@H](CN(C(C)C)C(C)C)NC(=O)OC(C)(C)C	26.9%	19.9%	22.6%	53.9%	31%	26.6%											
CCCCCCCCCCCCCC[C@H](O)[C@H](CN(C(C)C)C(C)C)NC(=O)OC(C)(C)C	25.3%	11.6%	22.9%	34.8%	-1.17%	11.3%											
CCCCCCCCCCCCCC[C@H](O)[C@H](Cc1ccc(OC)cc1)NC(=O)OC(C)(C)C	8.77%	-7.41%	23.4%	27.9%	-16.5%	6.37%											
CCCCCCCCCCCCCC[C@H](O)[C@H](CN1CCSCC1)NC(=O)OC(C)(C)C	30.2%	12%	32%	32.4%	6.84%	10.8%											
